Activity calls are given as the source filed them. No cut-off for these calls is given here.
Assays:
[1] = molecular target: T1, Cannabinoid receptor 1 (Homo sapiens, UniProt P21554); experiment: Displacement of [3H]CP55940 from human CB1 receptor expressed in human HEK293 cells; format: cell-based
[2] = molecular target: Cannabinoid receptor 2 (Homo sapiens, UniProt P34972); experiment: Displacement of [3H]CP55940 from human CB2 receptor expressed in human HEK293 cells; format: cell-based
In short: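 Membranes from HEK-293 cells stably expressing human CB1 or CB2. Compounds displacing >50% at 10 μM got curves at 1–1000 nM. Ki from IC50 via Cheng–Prusoff. Three experiments in duplicate. SI = Ki CB2/Ki CB1.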

[3] = species: Homo sapiens; experiment: Selectivity index, ratio of Ki for human CB2 receptor to Ki for human CB1 receptor
In short: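 Membranes from HEK-293 cells stably expressing human CB1 or CB2. […] Preliminary screen at 5, 10, 25 μM. Compounds displacing >50% at 10 μM got curves at 1–1000 nM. Ki from IC50 via Cheng–Prusoff. Three experiments in duplicate. SI = Ki CB2/Ki CB1.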

[4] = molecular target: Cannabinoid receptor 1 (Mus musculus, UniProt P47746); experiment: Agonist activity at MF1 mouse brain CB1 receptor assessed as induction of [35S]GTPgammaS binding after 60 mins by liquid scintillation counting; format: functional, tissue-based
Chain of Cannabinoid receptor 1 (Mus musculus, UniProt P47746) (P47746 whole entry): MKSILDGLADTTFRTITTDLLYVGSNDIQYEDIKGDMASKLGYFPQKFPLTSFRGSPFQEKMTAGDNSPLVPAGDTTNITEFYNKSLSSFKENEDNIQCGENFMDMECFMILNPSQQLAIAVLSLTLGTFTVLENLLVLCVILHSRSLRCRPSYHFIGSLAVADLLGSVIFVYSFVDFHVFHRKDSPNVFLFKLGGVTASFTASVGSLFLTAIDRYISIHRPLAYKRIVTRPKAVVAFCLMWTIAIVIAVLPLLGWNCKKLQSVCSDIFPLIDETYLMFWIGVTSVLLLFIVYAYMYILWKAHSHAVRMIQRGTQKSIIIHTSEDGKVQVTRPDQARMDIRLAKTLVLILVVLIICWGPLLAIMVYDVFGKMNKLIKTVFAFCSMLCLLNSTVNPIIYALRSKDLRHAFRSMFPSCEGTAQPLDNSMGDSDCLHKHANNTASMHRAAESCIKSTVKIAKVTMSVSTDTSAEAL
In short: (§1)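 [35S]GTPγS binding in buffer of 50 mM Tris-HCl, 50 mM Tris-base, 5 mM MgCl2, 1 mM EDTA, 100 mM NaCl, 1 mM DTT, 0.1% BSA with 0.1 nM [35S]GTPγS and 30 μM GDP. Mouse whole brain membranes (5 μg/well) were preincubated 30 min at 30 °C with adenosine deaminase. CHO-hCB1 membranes were used at 50 μg/well. Test range 1 nM–10 μM. Incubation 60 min at 30 °C, filtration, scintillation counting. Nonspecific binding taken with 30 μM GTPγS. Net stimulation = agonist minus basal. EC50/Emax by sigmoid nonlinear regression.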

[5] = molecular target: Cannabinoid receptor 1 (Mus musculus) (UniProt P47746); experiment: Agonist activity at MF1 mouse brain CB1 receptor assessed as induction of [35S]GTPgammaS binding after 60 mins by liquid scintillation counting relative to cannabinoid receptor agonist CP55940; format: functional, tissue-based; in short: as §1
Chain of Cannabinoid receptor 1 (Mus musculus) (P47746 whole entry): as above

[6] = molecular target: Cannabinoid receptor 1 (Mus musculus) (UniProt P47746); experiment: Antagonist activity at MF1 mouse brain CB1 receptor assessed as inhibition of CP55940-induced [35S]GTPgammaS binding at 1 uM after 60 mins by liquid scintillation counting; format: functional
In short: (§2)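 Same [35S]GTPγS assay on mouse whole brain membranes (5 μg/well, adenosine deaminase-preincubated). 0.1 nM [35S]GTPγS, 30 μM GDP. Single concentration of test compound, 1 μM or 100 nM, against a log concentration-response curve of CP-55940. Incubation 60 min at 30 °C. Read by filtration and liquid scintillation counting.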

[7] = molecular target: T1, Cannabinoid receptor 1; experiment: Agonist activity at human CB1 receptor expressed in CHO cells assessed as induction of [35S]GTPgammaS binding after 60 mins by liquid scintillation counting; format: functional, cell-based; in short: as §1
[8] = molecular target: T1, Cannabinoid receptor 1; experiment: Antagonist activity at human CB1 receptor expressed in CHO cells assessed as inhibition of CP55940-induced [35S]GTPgammaS binding after 60 mins by liquid scintillation counting; format: functional, cell-based
[9] = molecular target: Cannabinoid receptor 1 (Mus musculus) (UniProt P47746); experiment: Antagonist activity at MF1 mouse brain CB1 receptor assessed as inhibition of CP55940-induced [35S]GTPgammaS binding at 100 nM after 60 mins by liquid scintillation counting; format: functional; in short: as §2
[10] = Chemical stability of the compound in biological buffer at 2.1 mM at 30 degC after 90 mins by LC-MS/MS analysis; format: physicochemical; conditions: 1.5 h, 2100 µM
In short: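 DMSO solution (2.1 mM stock) diluted in GTPγS binding buffer and incubated 90 min at 30 °C. Samples taken at 60 and 90 min and analysed by LC–ESI triple-quadrupole MS (positive mode, C18, acetonitrile/0.1% formic acid gradient) for hydrolysis products.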

[11] = system: Plasma; experiment: Metabolic stability of the compound in human plasma assessed as plasma esterase-mediated compound hydrolysis at 200 uM from 15 to 120 mins by reverse-phase LC-MS analysis; format: ADME, cell-free
In short: (§3)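 Citrated human plasma, or water as control, spiked to final 1 × 10⁻⁴ or 2 × 10⁻⁴ M. Incubated at 37 °C for 0, 15, 30, 60, 120 min, stopped with acetonitrile, centrifuged. Supernatant run by reverse-phase LC (C8, methanol/water 92/8) with UV 254 nm and positive-ion MS. Triplicates. AUC(0–120 min) compared by Student's t test.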

[12] = system: CYP3A4; experiment: Metabolic stability assessed as compound remaining at 1 uM after 1 hr by LC-MS analysis in presence of human CYP3A4 and NADPH; format: ADME; conditions: human CYP3A4 enzyme, read-out: Stability
In short: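 Recombinant human CYP3A4 at 20 pmol/mL (0.1–0.2 mg/mL protein). Substrate final 1 μM, 0.25% organic solvent. Run with NADPH regenerating system or phosphate buffer instead. Incubated 1 h at 37 °C, stopped with acetonitrile. Percent remaining by MS.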

[13] = system: Plasma; experiment: Metabolic stability of the compound in human plasma assessed as plasma esterase-mediated compound hydrolysis at 100 uM from 15 to 120 mins by reverse-phase LC-MS analysis; format: ADME, cell-free; in short: as §3

Chain of Cannabinoid receptor 2 (P34972 whole entry): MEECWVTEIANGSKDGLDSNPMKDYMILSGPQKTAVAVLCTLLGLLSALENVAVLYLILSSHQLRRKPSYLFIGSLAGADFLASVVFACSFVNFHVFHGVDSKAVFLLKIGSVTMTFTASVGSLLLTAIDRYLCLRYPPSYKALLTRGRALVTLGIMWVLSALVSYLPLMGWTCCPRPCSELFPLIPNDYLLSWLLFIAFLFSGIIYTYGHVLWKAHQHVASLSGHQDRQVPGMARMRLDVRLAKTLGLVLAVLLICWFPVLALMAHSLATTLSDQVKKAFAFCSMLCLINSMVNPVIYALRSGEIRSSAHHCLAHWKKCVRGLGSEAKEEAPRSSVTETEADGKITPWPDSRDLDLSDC
T1 sequence (P21554 whole entry): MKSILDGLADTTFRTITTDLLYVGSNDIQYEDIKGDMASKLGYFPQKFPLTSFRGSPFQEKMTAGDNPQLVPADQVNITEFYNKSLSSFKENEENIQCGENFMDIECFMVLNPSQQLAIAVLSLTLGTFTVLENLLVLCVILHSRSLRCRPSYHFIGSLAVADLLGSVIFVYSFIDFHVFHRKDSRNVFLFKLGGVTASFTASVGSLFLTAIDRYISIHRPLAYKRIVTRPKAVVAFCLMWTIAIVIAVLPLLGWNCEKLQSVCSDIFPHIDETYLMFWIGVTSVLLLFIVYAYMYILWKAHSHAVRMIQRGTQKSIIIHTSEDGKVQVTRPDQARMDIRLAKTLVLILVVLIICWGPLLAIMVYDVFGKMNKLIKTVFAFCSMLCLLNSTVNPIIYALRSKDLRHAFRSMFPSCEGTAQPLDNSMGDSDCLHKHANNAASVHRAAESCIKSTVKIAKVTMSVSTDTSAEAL

| SMILES | Ki [1] | Ki [2] | further results |
| --- | --- | --- | --- |
| CCCCCc1cc(O)cc(OCCCCCCCCOC(CO)CO)c1 | 1860 nM | 1160 nM | – |
| CCCCCCc1ccc(OCCCCCCCCCCC(=O)OC(CO)CO)cc1O | > 10000 nM | 7870 nM | – |
| CCCCCCc1ccc(OCCCCCCCCCCC(=O)OCC(O)CO)cc1O (stereo not given) | > 10000 nM | 10400 nM | – |
| CCCCCCc1ccc(O)cc1OCCCCCCCCCCC(=O)OCC(O)CO (stereo not given) | > 10000 nM | 4820 nM | – |
| CCCCCCC(C)(C)c1cc(O)cc(OCCCCCCOC(CO)CO)c1 | – | 190 nM | – |
| CCCCCCC(C)(C)c1cc(O)cc(OCCCCCCCCCCCCOC(CO)CO)c1 | 1040 nM | 1670 nM | – |
| CCCCCCC(C)(C)c1cc(O)cc(OCCCCCCCCOC(CO)CO)c1 | 270 nM | 110 nM | – |
| CCCCCCc1ccc(O)cc1OCCCCCCCCCCC(=O)OC(CO)CO | 60 nM | 1800 nM | Ratio Ki [3]: 32; EC50 [4]: 78.4 nM; Emax [5]: 11.4%; Activity [6]: inactive; Activity [7]: inactive; Activity [8]: inactive |
| CCCCCc1cc(O)cc(OCCCCCCOC(CO)CO)c1 | 430 nM | 910 nM | – |
| CCCCCc1cc(O)cc(OCCCCCCCC(=O)OC(CO)CO)c1 | 5600 nM | 7870 nM | – |
| CCCCCCC(C)(C)c1cc(O)cc(OCCCCCCCCCCOC(CO)CO)c1 | 2940 nM | 380 nM | – |
| CCCCCCc1ccc(OCCCCCCOC(CO)CO)cc1O | > 10000 nM | 1130 nM | – |
| CCCCCc1cc(O)cc(OCCCCCCCCCCCCOC(CO)CO)c1 | 3780 nM | > 10000 nM | – |
| CCCCCCC(C)(C)c1cc(O)cc(OCCCCCCCCCCC(=O)OC(CO)CO)c1 | 10 nM | 790 nM | Ratio Ki [3]: 88; EC50 [4]: 6.3 nM; Emax [5]: 14.7%; Activity [9]: inactive; Activity [7]: inactive; Activity [8]: inactive; Stability [10]: Stable; Stability [11]: Stable; remaining at 1 h, 1 µM [12]: 24%; Stability [13]: Stable |
| CCCCCCc1ccc(OCCCCCCCC(=O)OC(CO)CO)cc1O | > 10000 nM | 7870 nM | – |
| CCCCCc1cc(O)cc(OCCCCCCCCCCC(=O)OCC(O)CO)c1 (stereo not given) | > 10000 nM | 7910 nM | – |
| CCCCCCC(C)(C)c1cc(O)cc(OCCCCCCCCCCCC(=O)OC(CO)CO)c1 | 2710 nM | 800 nM | – |
| CCCCCCC(C)(C)c1ccc([C@@H]2C[C@H](O)CC[C@H]2CCCO)c(O)c1 [CP-55940] | – | – | EC50 [4]: 42 nM; Emax [5]: 104% |
| CCCCCc1cc(O)cc(OCCCCCCCCCCC(=O)OC(CO)CO)c1 | 5600 nM | 870 nM | – |
| CCCCCCC(C)(C)c1cc(O)cc(OCCCCCCCC(=O)OC(CO)CO)c1 | 1120 nM | 790 nM | – |
| CCCCCCc1ccc(O)cc1OCCCCCCCC(=O)OC(CO)CO | 800 nM | 1800 nM | – |
| CCCCC/C=C\C/C=C\C/C=C\C/C=C\CCCCOC(CO)CO | 20 nM | > 3000 nM | – |
| CCCCCCc1ccc(OCCCCCCCCCCOC(CO)CO)cc1O | > 10000 nM | 2390 nM | – |
| CCCCCCC(C)(C)c1cc(O)cc(OCCCCCCCCCCC(=O)OCC(O)CO)c1 (stereo not given) | > 10000 nM | 310 nM | – |
| CCCCCc1cc(O)cc(OCCCCCCCCCCOC(CO)CO)c1 | > 10000 nM | > 10000 nM | – |

Reference: ChEMBL document CHEMBL1921750 (J Med Chem, 2011)
